This note sets out measurements from ChEMBL document CHEMBL1127524, “Nitrobenzyl phosphorodiamidates as potential hypoxia-selective alkylating agents” (1994).

Experiment [1] deals with HT-29. Put plainly: Cytotoxicity of compound was evaluated against HT-29 cells under aerobic conditions. The experiment is classed as functional, Homo sapiens. A digest of the protocol: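 Human colon carcinoma HT-29 cells (α-MEM, 10% FBS), exponential growth, suspended at 1-2 × 10^5 cells/mL in glass vials; 4 h drug exposure gassed with 97% air/3% CO2; drug from DMSO, controls 1% DMSO; washed, plated, 14-day clonogenic colonies (>50 cells) counted; survival vs untreated; duplicates; IC90 from log-linear portion of survival curve.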

The subject of experiment [2] is HT-29. Put plainly: Cytotoxicity of compound was evaluated against HT-29 cells under hypoxic conditions. In kind it is functional, Homo sapiens. A digest of the protocol: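 HT-29 cells at 1-2 × 10^7 cells/mL deoxygenated 10 min at 37 °C in gas-tight syringe, injected into medium degassed 3 h with 97% N2/3% CO2; 4 h exposure under continuous N2/CO2 gassing, run alongside aerobic arm with same drug stock; 1% DMSO controls; 14-day colony formation (>50 cells); survival vs untreated; duplicates; IC90 from log-linear survival curve.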

Bounds are passed on as bounds.

In the case of `CC(OP(=O)(N(CCCl)CCCl)N(CCCl)CCCl)c1ccc([N+](=O)[O-])cc1` (stereo not given), the LC90 with HT-29 [1] is over 2000 µM; in the experiment on HT-29 [2] it was 22 µM.
Turning to `O=[N+]([O-])c1ccc(COP(=O)(N(CCCl)CCCl)N(CCCl)CCCl)cc1`, the LC90 in the experiment on HT-29 [1] stood at 109 µM; in the experiment with HT-29 [2] it was 55 µM.
With `CN(C)CCCOC(=O)CC(OP(=O)(N(CCCl)CCCl)N(CCCl)CCCl)c1ccc([N+](=O)[O-])cc1` (stereo not given), the LC90 in the experiment with HT-29 [1] is 95 µM; in the experiment with HT-29 [2], 50 µM.
For the compound `CCOC(=O)CC(OP(=O)(N(CCCl)CCCl)N(CCCl)CCCl)c1ccc([N+](=O)[O-])cc1` (stereo not given), the LC90 was determined as 106 µM in the experiment with HT-29 [1] and 13 µM with HT-29 [2].
Take `CN(C)CCOC(=O)CC(OP(=O)(N(CCCl)CCCl)N(CCCl)CCCl)c1ccc([N+](=O)[O-])cc1` (stereo not given): the values for the LC90 in the experiment with HT-29 [1] and in the experiment on HT-29 [2] were 55 µM and 34 µM, respectively.
